Laboratory results reported in PubChem BioAssay.
Calls of active or inactive are those of the source.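 Rule for the calls, unless noted: active = compounds giving at least 50% inhibition in the cell-based MKP-3 phosphatase rescue imaging test; inactive = the rest.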

Columns and labels:
[1] = inhibitors of TNFa-induced NFkB p65 translocation, primary screen, imaging, HUVEC, MLSMR starter and 10KST1 sets (AID 438;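 active = inhibition above 20% together with a positive visual image hit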;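 note: compound added about 3h40 before a 20 min TNFalpha stimulation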;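 for inhibition: signal is the nuclear over cytoplasmic p65 intensity ratio per well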); conditions: HUVEC TNFa-induced p65 nuclear translocation; cell count: measured here: nuclei count (cytotoxicity indicator), at 2.08 µM; inhibition: at 2 µM, stronger effect = higher value, 0% TNFa-plus-vehicle, 100% no-TNFa wells
[2] = inhibitors of E-selectin induction by TNFa, primary screen, imaging, HUVEC, immunofluorescence, MLSMR starter and 10KST1 sets (AID 487;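 active = visually confirmed hit in the image check and inhibition above 20%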;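 for inhibition: signal is fraction of cell area covered by stained E-selectin grains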;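 for nuclei count: 100% = median nuclei count of all wells on the same plate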); conditions: HUVEC TNFalpha-induced E-selectin immunofluorescence imaging, at 2 µM; inhibition: stronger effect = higher value; nuclei count: measured here: cell number, toxicity
[3] = DUSP6 inhibitors restoring Erk phosphorylation by chemical complementation, primary imaging in DUSP6-transfected HeLa (AID 609); conditions: HeLa MKP-3 transfected, phospho-Erk imaging KS statistic, at 10 µM, cells stimulated with TPA for 15 min;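 for inhibition: phospho-Erk level distribution per well compared with pooled transfected vehicle control wells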
[4] = target: Dual specificity protein phosphatase 6 (Homo sapiens) (UniProt Q16828); test: as above; conditions: HeLa MKP-3 transfected, phospho-Erk imaging KS statistic; at 10 µM; stronger effect = higher value; cells stimulated with TPA for 15 min
Chain of Dual specificity protein phosphatase 6 (Homo sapiens) (Q16828 whole entry, looked up): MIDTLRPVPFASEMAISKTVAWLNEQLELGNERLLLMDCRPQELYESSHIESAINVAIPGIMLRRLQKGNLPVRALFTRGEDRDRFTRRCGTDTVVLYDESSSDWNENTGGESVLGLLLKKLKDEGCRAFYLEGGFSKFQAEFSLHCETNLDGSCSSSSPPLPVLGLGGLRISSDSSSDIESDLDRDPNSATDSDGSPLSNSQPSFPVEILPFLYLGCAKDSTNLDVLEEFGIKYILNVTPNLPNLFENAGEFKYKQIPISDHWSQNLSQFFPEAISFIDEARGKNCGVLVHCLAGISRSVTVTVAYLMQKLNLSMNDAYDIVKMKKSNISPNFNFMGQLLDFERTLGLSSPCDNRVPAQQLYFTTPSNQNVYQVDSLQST

[5] = target: Voltage-gated potassium channel subunit beta-2 (Rattus norvegicus) (UniProt P62483); test: KvBeta enzyme negative modulators, primary screen, biochemical, NADPH fluorescence (AID 622;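 active = fluorescence slope higher than the sample average by over 3 SD, cut at about -0.22 in these data, passing the limit was not always enough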;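 note: slope of raw intensity against log time taken from 70 to 1610 s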); conditions: recombinant KvBeta, 4-cyanobenzaldehyde reduction, at 10 µM, stronger effect = higher value
Chain of Voltage-gated potassium channel subunit beta-2 (Rattus norvegicus) (P62483 whole entry, looked up): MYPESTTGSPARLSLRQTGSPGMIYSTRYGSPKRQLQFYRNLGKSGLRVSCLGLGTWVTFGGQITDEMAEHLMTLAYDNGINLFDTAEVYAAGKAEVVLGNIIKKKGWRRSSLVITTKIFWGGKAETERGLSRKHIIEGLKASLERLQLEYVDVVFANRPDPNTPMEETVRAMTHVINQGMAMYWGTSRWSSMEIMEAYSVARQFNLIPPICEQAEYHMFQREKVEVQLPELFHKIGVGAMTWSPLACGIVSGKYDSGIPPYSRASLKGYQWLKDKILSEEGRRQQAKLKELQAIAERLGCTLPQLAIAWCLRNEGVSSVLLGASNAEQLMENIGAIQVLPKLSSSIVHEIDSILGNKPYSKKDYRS

[6] = target: Voltage-gated potassium channel subunit beta-2 (Rattus norvegicus) (UniProt P62483); test: KvBeta positive modulators, primary screen, biochemical, NADPH fluorescence (AID 623;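 active = NADPH fluorescence slope more negative than the mean of all samples by about 3 SD, 99.7% confidence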;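 note: fluorescence intensity change per second fitted from 20 to 320 s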); conditions: Recombinant KvBeta, NADPH fluorescence decrease slope, 10 min; at 10 µM; stronger effect = lower value
[7] = target: Muscarinic acetylcholine receptor M4 (Homo sapiens) (UniProt P08173); test: compounds altering M4/GIRK thallium flux, either direction, primary screen, M4 allosteric agonist project, cell-based, HEK293 M4/GIRK, BTC-AM (AID 625;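 active = fluorescence slope after compound addition differing from the mean of all tested samples at 99.7% confidence, mostly higher but some lower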;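 note: thallium influx through GIRK channels coupled to M4 in HEK293 cells with BTC-AM dye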); conditions: at 10 µM, actives lie on both sides
Chain of Muscarinic acetylcholine receptor M4 (Homo sapiens) (P08173 whole entry, looked up): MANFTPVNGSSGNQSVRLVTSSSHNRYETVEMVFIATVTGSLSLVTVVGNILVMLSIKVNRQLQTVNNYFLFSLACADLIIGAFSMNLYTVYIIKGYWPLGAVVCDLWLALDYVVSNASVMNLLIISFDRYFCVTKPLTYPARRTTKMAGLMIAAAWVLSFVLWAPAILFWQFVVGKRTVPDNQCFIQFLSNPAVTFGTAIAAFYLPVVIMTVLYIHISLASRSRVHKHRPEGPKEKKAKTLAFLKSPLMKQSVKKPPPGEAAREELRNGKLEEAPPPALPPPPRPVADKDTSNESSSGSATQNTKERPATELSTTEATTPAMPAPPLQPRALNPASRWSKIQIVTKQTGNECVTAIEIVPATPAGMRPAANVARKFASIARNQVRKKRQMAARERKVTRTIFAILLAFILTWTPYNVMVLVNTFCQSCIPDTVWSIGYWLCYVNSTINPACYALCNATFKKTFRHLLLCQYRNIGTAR
Outline: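 Material: HEK293 cells with M4 receptor and GIRK channels; Times: cells overnight at 37 °C, BTC-AM loading 1 h, reads 2 min total; Technique: kinetic BTC-AM fluorescence sampled at 1 Hz, 10 s pre-addition baseline; Read-out basis: slope over 15–24 s of trace normalized to starting intensity; Controls: carbachol positive, DMSO negative.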

[8] = inhibitors of larval lipid processing in zebrafish, primary screen, whole organism, PED6 fluorescence, gall bladder and intestine (AID 686;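 active = a full or partial loss of lipid-probe fluorescence in the fish gall bladder, intestine or both, judged by eye; inactive = no fluorescence loss, or compound toxic to the fish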;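 note: larvae 5 to 7 days old with five fish per well; signal comes from phospholipase A2 cleavage of quenched PED6 carried via bile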); conditions: Zebrafish larvae PED6 lipid processing, fluorescence scoring; screened at 20 µM (by protocol)
Outline: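 Incubation: overnight exposure of larvae to compound plus PED6 / Test system: live zebrafish larvae aged 5-7 days, whole organism / Amount: 5 larvae per well / Read-out basis: visual per-well fluorescence inhibition score / Signal: visual fluorescence microscopy scoring of gall bladder, gut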

[9] = inhibitors of Chlamydomonas gravitaxis, primary screen, whole organism, Chlamydomonas reinhardtii, WT vs cilia-less mutant, absorbance, 96-well (AID 463189;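 active = inhibition at or above 50% relative to wild type and mutant plate controls; inactive = inhibition below 50%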;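 note: 0% = wild type cc124 cells in DMSO and 100% = ciliumless bld1 mutant cells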); conditions: OD600 absorbance, 2 days, at 10 µM, stronger effect = higher value
[10] = measured here: cell density z-score
[11] = measured here: nuclear c-Myc green intensity z-score
[12] = measured here: nuclear pErk red intensity z-score, stronger effect = higher value

| Compound | cell count [1] | inhibition [1] | inhibition [2] | nuclei count [2] | z-score [3, 10] | z-score [3, 11] | z-score [3, 12] | inhibition [4] | fluorescence slope [5] | NADPH fluorescence slope [6] | fluorescence slope [7] | outcome [8] | inhibition [9] |
| --- | --- | --- | --- | --- | --- | --- | --- | --- | --- | --- | --- | --- | --- |
| COC(=O)[C@H]1CCCN1C(=O)Nc1cccc(Oc2c(F)c(F)c(F)c(F)c2F)c1 | 709 | -2.1% (inactive) | 2.5% (inactive) | 205% | 0.848 | 0.709 | 0.784 | 13.4% (inactive) | -0.396 (inactive) | -4.7e-05 (inactive) | 0.00536 (inactive) | inactive | 36.9% (inactive) |
| O=C(O)CCc1nn2cc(-c3ccccc3)nc2[nH]c1=O | 580 | 3% (inactive) | -147% (inactive) | 170% | 0.555 | -0.659 | -0.476 | -7.93% (inactive) | -0.00517 (active) | 2.1e-06 (inactive) | 0.00553 (inactive) | inactive | -5.8% (inactive) |
| Cc1ccc(N(CN2C(=O)C3CC=CCC3C2=O)C(=O)c2ccco2)cc1Cl (stereo unspecified) | 419 | -4.5% (inactive) | 32.8% (inactive) | 102% | 0.823 | -0.172 | 0.302 | -7.28% (inactive) | -0.453 (inactive) | -1.3e-05 (inactive) | 0.00483 (inactive) | inactive | 30.1% (inactive) |
| CCN(CC)c1nc(-c2cccc(OC)c2O)nc2ccccc12 | 624 | -3.5% (inactive) | -45.9% (inactive) | 171% | -1.06 | -1.37 | 0.629 | 4.37% (inactive) | -0.5 (inactive) | -9.9e-05 (inactive) | 0.005 (inactive) | inactive | 15.7% (inactive) |
| COc1ccc(OC)c(C2C(C#N)=C(N)Oc3cc(C)n(Cc4ccccn4)c(=O)c32)c1 (stereo unspecified) | 736 | 3.4% (inactive) | -76% (inactive) | 167% | 0.84 | 0.709 | -0.214 | 13.2% (inactive) | -0.443 (inactive) | -7.4e-05 (inactive) | 0.0059 (inactive) | inactive | 11.4% (inactive) |
| CCOCCn1c(SC)nc2c1c(=O)[nH]c(=O)n2C | 498 | 6.3% (inactive) | -6% (inactive) | 122% | 1.57 | -1.62 | 0.579 | 12.8% (inactive) | -0.529 (inactive) | -3.7e-05 (inactive) | 0.00609 (inactive) | inactive | 44.4% (inactive) |
| Cn1ccnc1C(O)c1ccc(OCc2ccccc2)cc1 (stereo unspecified) | 473 | -1.1% (inactive) | -18.4% (inactive) | 113% | -3.29 | 1.73 | -0.207 | 7.42% (inactive) | -0.487 (inactive) | -0.000123 (inactive) | 0.00541 (inactive) | inactive | -11.2% (inactive) |
| COC(=O)c1ccc(CN(C(C)=O)c2ccccc2)o1 | 547 | 0.8% (inactive) | -113% (inactive) | 141% | 0.183 | -0.22 | -0.676 | 15.4% (inactive) | -0.471 (inactive) | -9.4e-05 (inactive) | 0.00509 (inactive) | inactive | 34.2% (inactive) |
| CSc1cc(C)nc(N(C)C(C)=O)n1 | 672 | -1.4% (inactive) | -9.4% (inactive) | 145% | -2.7 | 1.16 | 0.496 | 5.35% (inactive) | -0.421 (inactive) | -5.5e-05 (inactive) | 0.00511 (inactive) | inactive | -6.47% (inactive) |
| CN(C)CCOC(=O)Cc1ccc(Cl)cc1 | 622 | -6.2% (inactive) | -90.8% (inactive) | 83.6% | 1.56 | -0.995 | -0.341 | 12.8% (inactive) | -0.539 (inactive) | -4.8e-05 (inactive) | 0.00854 (inactive) | inactive | 35.4% (inactive) |
| C=C(C)CC1N(c2cccc(OC)c2)C(=O)[C@@H]2C(C(=O)O)[C@H]3C=C[C@@]12O3 (stereo partly specified) | 628 | -15.4% (inactive) | 51.9% (inactive) | 182% | -0.541 | 1.19 | 1.46 | -7.28% (inactive) | -0.49 (inactive) | -7.9e-05 (inactive) | 0.00494 (inactive) | inactive | -0.618% (inactive) |
| COc1ccccc1C1/C(=C(/O)c2ccc(OC(C)C)cc2)C(=O)C(=O)N1c1cc(C)on1 (stereo unspecified) | 437 | -8.5% (inactive) | -118% (inactive) | 148% | 1.18 | -0.452 | -0.964 | 9.37% (inactive) | -0.438 (inactive) | -0.000335 (active) | 0.006 (inactive) | inactive | -0.61% (inactive) |
| Cc1ccc2cc(CNC(C)(C)C)c(=O)[nH]c2c1 | 632 | -4.2% (inactive) | -5% (inactive) | 141% | -0.205 | -0.75 | -0.413 | 7.7% (inactive) | -0.493 (inactive) | -3.2e-05 (inactive) | 0.00705 (inactive) | inactive | 2.56% (inactive) |
| COc1cccc(C=NCCNC(=O)c2nonc2N)c1O | 517 | -4% (inactive) | 62.5% (inactive) | 169% | -0.652 | 2.61 | -0.971 | 7.93% (inactive) | -0.413 (inactive) | -3.4e-05 (inactive) | 0.00584 (inactive) | inactive | -4.89% (inactive) |
| CCCCC(=O)c1c(C)cc(C)[nH]c1=O | 721 | -6.7% (inactive) | -99.5% (inactive) | 191% | 0.203 | 0.876 | 0.0182 | 3.97% (inactive) | -0.482 (inactive) | -7.1e-05 (inactive) | 0.00582 (inactive) | inactive | 0.273% (inactive) |
| C=CCn1c(=O)c(C(=O)NCCN(CC)CC)c(O)c2ccccc21 | 560 | 0% (inactive) | -97% (inactive) | 170% | 1.11 | -0.484 | 1.3 | 27.8% (inactive) | -0.368 (inactive) | -2.4e-05 (inactive) | 0.00442 (inactive) | inactive | 42.6% (inactive) |
| CCN(CC)CCN1C(=O)C(O)=C(C(C)=O)C1c1ccc(OC)c(OC)c1 (stereo unspecified) | 466 | 0.4% (inactive) | -202% (inactive) | 182% | 0.172 | -0.258 | 1.22 | -5.62% (inactive) | -0.445 (inactive) | -4.1e-05 (inactive) | 0.00464 (inactive) | inactive | 2.41% (inactive) |
| CC(C)OC(=O)CCNc1n[nH]c(=O)[nH]c1=O | 635 | -4.3% (inactive) | -4.4% (inactive) | 119% | 0.648 | 0.239 | 0.621 | -4.27% (inactive) | -0.499 (inactive) | -0.000105 (inactive) | 0.00594 (inactive) | inactive | -8.46% (inactive) |
| CCSc1nnc(NC(=O)C(C(F)(F)F)C(F)(F)F)s1 | 702 | -5% (inactive) | -40.7% (inactive) | 146% | -0.0594 | -1.31 | -1.04 | -0.233% (inactive) | -0.449 (inactive) | -4.7e-05 (inactive) | 0.00555 (inactive) | inactive | 21.1% (inactive) |
| N#CC(C#N)C(c1ccsc1)c1c(-c2ccccc2)[nH][nH]c1=O (stereo unspecified) | 712 | -0.5% (inactive) | -88.8% (inactive) | 169% | 0.118 | -0.0424 | 0.886 | -4.27% (inactive) | -0.495 (inactive) | -6.9e-05 (inactive) | 0.00622 (inactive) | inactive | 3.19% (inactive) |
| Cc1cc(O)ccc1-c1cnc2ccccc2n1 | 695 | 2% (inactive) | -163% (inactive) | 166% | -0.391 | 1.61 | 0.545 | -6.06% (inactive) | -0.482 (inactive) | -6.2e-05 (inactive) | 0.00527 (inactive) | inactive | -11.2% (inactive) |
| C=CCOc1nc2c(c(=O)n(Cc3ccc(Cl)cc3)c(=O)n2C)n1C | 534 | -5.1% (inactive) | 22.1% (inactive) | 170% | -0.487 | 1.21 | 0.796 | -9.91% (inactive) | -0.414 (inactive) | -5.4e-05 (inactive) | 0.00453 (inactive) | inactive | -3.62% (inactive) |
| Cc1cc(CCC(=O)O)c(C)cc1CCC(=O)O | 593 | 0.2% (inactive) | -64.2% (inactive) | 149% | 0.485 | 1.16 | -0.56 | 5.35% (inactive) | -0.452 (inactive) | -0.000105 (inactive) | 0.00588 (inactive) | inactive | 1.89% (inactive) |
| Oc1ccc2ccccc2c1C=NC12CN3CCN(CN(C3)C1)C2 | 349 | -5.7% (inactive) | -45.1% (inactive) | 163% | -0.271 | 0.531 | 0.781 | -2.59% (inactive) | -0.436 (inactive) | -0.000124 (inactive) | 0.00489 (inactive) | inactive | 1.64% (inactive) |
| COc1ccccc1C1CC(c2ccc(Cl)cc2)Nc2nc(N)nn21 (stereo unspecified) | 404 | 0% (inactive) | -104% (inactive) | 146% | -0.136 | -0.282 | -0.582 | 11.9% (inactive) | -0.459 (inactive) | -0.000104 (inactive) | 0.00483 (inactive) | inactive | -3.22% (inactive) |
| CC1(C)NC(=O)N(CC(O)COc2cc3ccccc3cc2C(=O)N2CCCCC2)C1=O (stereo unspecified) | 595 | -11.9% (inactive) | 5.9% (inactive) | 157% | 0.439 | 1.12 | -0.435 | 5.42% (inactive) | -0.383 (inactive) | 2.1e-06 (inactive) | 0.00552 (inactive) | inactive | 33.9% (inactive) |
| Cn1c(N2CCN(c3ccccn3)CC2)nc2c1c(=O)n(Cc1ccc(Cl)cc1)c(=O)n2C | 678 | 5.8% (inactive) | -153% (inactive) | 180% | -0.409 | -1.46 | -0.591 | 27.8% (inactive) | -0.498 (inactive) | -2.6e-05 (inactive) | 0.00592 (inactive) | inactive | 24.6% (inactive) |
